Columns and labels:
[1] = target: T1, Amine oxidase [flavin-containing] A (Homo sapiens, UniProt P21397); assay: Inhibition of recombinant human MAO-A expressed in baculovirus infected BTI insect cells using tyramine as substrate pretreated for 30 mins followed by substrate addition incubated for 30 mins measured at 5 mins interval by horse-radish peroxidase/amplex red-based fluorometric method
T1 sequence (P21397 whole entry): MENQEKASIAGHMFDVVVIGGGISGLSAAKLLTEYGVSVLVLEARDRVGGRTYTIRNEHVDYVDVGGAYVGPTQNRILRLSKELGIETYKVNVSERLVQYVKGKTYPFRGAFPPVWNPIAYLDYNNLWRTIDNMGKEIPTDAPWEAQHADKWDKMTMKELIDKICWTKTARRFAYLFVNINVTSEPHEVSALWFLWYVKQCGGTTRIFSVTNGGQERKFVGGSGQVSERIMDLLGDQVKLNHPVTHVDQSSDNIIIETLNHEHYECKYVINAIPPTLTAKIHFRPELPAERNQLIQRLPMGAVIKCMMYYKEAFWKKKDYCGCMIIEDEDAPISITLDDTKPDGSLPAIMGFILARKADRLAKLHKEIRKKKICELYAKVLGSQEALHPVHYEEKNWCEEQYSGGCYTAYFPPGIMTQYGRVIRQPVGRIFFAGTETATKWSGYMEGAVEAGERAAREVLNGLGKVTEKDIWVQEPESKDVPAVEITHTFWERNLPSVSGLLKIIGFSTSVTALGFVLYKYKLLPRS
Method in brief: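 Recombinant hMAO-A (0.5 U/mL stock) or hMAO-B (0.64 U/mL stock) in phosphate buffer, preincubated with inhibitor (solutions 10^-3 to 10^-9 M in 2% DMSO) for 30 min at 37°C. Background-subtracted against DMSO control; quadruplicate.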

[2] = target: T2, Amine oxidase [flavin-containing] B (Homo sapiens, UniProt P27338); assay: Non-competitive inhibition of recombinant human MAO-B expressed in baculovirus infected BTI insect cells using varying levels of tyramine as substrate pretreated for 30 mins followed by substrate addition measured for 30 mins by Line-weaver burk plot method
T2 sequence (P27338 whole entry): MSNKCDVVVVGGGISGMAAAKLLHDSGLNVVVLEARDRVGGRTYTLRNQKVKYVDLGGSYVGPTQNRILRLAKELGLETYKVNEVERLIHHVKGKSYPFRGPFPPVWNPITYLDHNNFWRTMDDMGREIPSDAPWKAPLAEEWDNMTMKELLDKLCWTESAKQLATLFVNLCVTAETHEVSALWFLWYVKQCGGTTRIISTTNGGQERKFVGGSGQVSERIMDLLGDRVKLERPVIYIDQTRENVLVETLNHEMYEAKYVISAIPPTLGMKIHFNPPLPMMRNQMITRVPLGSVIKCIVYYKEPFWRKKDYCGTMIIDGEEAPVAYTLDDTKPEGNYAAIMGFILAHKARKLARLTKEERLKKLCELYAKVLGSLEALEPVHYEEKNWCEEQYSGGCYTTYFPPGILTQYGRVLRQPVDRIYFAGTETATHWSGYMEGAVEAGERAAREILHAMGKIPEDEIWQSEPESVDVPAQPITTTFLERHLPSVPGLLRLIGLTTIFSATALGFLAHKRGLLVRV
Method in brief: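 hMAO-B preincubated 30 min at 37°C with inhibitor at five concentrations. Working solution with tyramine at 20, 10, 5, 2.5, 1.25 and 0.625 µM then added, and fluorescence (Ex/Em 535/587 nm) followed for 30 min alongside an inhibitor-free run; quadruplicate. Inhibition type from Lineweaver-Burk plots; Ki from x-intercept of Vmax replotted against inhibitor concentration.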

NIH3T3 = assay: Cytotoxicity against mouse NIH/3T3 cells by MTT assay; assay type: cell-based
Method in brief: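 NIH/3T3 mouse embryonic fibroblasts seeded at 1x10^4 cells per well and grown per supplier recommendations. Compounds tested over 0.0316-1000 µM by MTT reduction to formazan; IC50 determined.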

Salmonella typhimurium [3] = assay: Genotoxicity in Salmonella typhimurium TA98 assessed as increase in number of revertants at 0.156 mg/ml in presence of aroclor-1254-induced Sprague-Dawley rat liver microsomal S9 fraction by Ames-MPF assay relative to baseline; assay type: toxicity; details: salmonella enterica subsp. enterica serovar typhimurium, microsomes
Method in brief: (§1)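 AmesMPF 98/100 fluctuation format with S. typhimurium TA98 (frameshift) and TA100 (base-pair substitution), run with and without S9. Compounds were made up in DMSO at 0.156–5 mg/mL, six levels; solvent control was 4% DMSO. With S9, positive controls were 2-aminoanthracene at 1 µg/mL (TA98) and 2.5 µg/mL (TA100). Wells turned yellow by pH drop were scored positive. Fold over baseline is mean positive wells divided by (zero-dose mean + 1 SD). Student's t-test, p<0.05.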

Salmonella typhimurium [4] = assay: Genotoxicity in Salmonella typhimurium TA98 assessed as increase in number of revertants at 5 mg/ml in presence of aroclor-1254-induced Sprague-Dawley rat liver microsomal S9 fraction by Ames-MPF assay relative to baseline; assay type: toxicity; details: salmonella enterica subsp. enterica serovar typhimurium, microsomes; method in brief: as §1
Salmonella typhimurium [5] = assay: Genotoxicity in Salmonella typhimurium TA100 assessed as increase in number of revertants at 0.156 mg/ml in presence of aroclor-1254-induced Sprague-Dawley rat liver microsomal S9 fraction by Ames-MPF assay relative to baseline; assay type: toxicity; details: salmonella enterica subsp. enterica serovar typhimurium, microsomes; method in brief: as §1
Salmonella typhimurium [6] = assay: Genotoxicity in Salmonella typhimurium TA100 assessed as increase in number of revertants at 0.625 mg/ml in presence of aroclor-1254-induced Sprague-Dawley rat liver microsomal S9 fraction by Ames-MPF assay relative to baseline; assay type: toxicity; details: salmonella enterica subsp. enterica serovar typhimurium, microsomes; method in brief: as §1
Salmonella typhimurium [7] = assay: Genotoxicity in Salmonella typhimurium TA100 assessed as increase in number of revertants at 0.3125 mg/ml in absence of aroclor-1254-induced Sprague-Dawley rat liver microsomal S9 fraction by Ames-MPF assay relative to baseline; assay type: toxicity; details: salmonella enterica subsp. enterica serovar typhimurium, microsomes; method in brief: as §1

Compound `C#CCn1c(-c2ccc(C(=O)N/N=C/c3cccnc3)cc2)nc2ccccc21` has an IC50 [1] of 9.59 µM, a Ki [2] of 0.15 to 0.151 µM and an IC50 (NIH3T3) of 316 µM. For the same compound, the “fold change (FC)” value (Salmonella typhimurium [3]) was 0.35, the “fold change (FC)” value (Salmonella typhimurium [4]) was 0 and the “fold change (FC)” value (Salmonella typhimurium [5]) was 0.53. The “fold change (FC)” value (Salmonella typhimurium [6]) was 0.27 and the “fold change (FC)” value (Salmonella typhimurium [7]) was 0.99.

With `C#CCn1c(-c2ccc(C(=O)N/N=C/c3ccc(F)cc3)cc2)nc2ccccc21` the IC50 [1] was 0.851 µM, the IC50 (NIH3T3) was no less than 1000 µM and the “fold change (FC)” value (Salmonella typhimurium [3]) was 1.3. For the same compound, the “fold change (FC)” value (Salmonella typhimurium [4]) was 3.07, the “fold change (FC)” value (Salmonella typhimurium [5]) was 0.79 and the “fold change (FC)” value (Salmonella typhimurium [6]) was 1.15. For the same compound, the “fold change (FC)” value (Salmonella typhimurium [7]) was 0.79.

From ChEMBL document CHEMBL4038273, “MAO enzymes inhibitory activity of new benzimidazole derivatives including hydrazone and propargyl side chains” (Eur J Med Chem, 2017)
